Laboratory results reported in ChEMBL document CHEMBL3751842, “Novel triazolothiadiazines act as potent anticancer agents in liver cancer cells through Akt and ASK-1 proteins” (Bioorg Med Chem, 2016).
Activity calls are given as the source filed them. No cut-off for these calls is given here.

Columns and labels:
[1] = target: T1, Mitogen-activated protein kinase kinase kinase 5 (Homo sapiens) (UniProt Q99683); test: Activation of ASK1 in human HuH7 cells assessed as SAPK/JNK phosphorylation after 24 to 48 hrs by Western blot analysis; type: cell-based; details: Huh-7
T1 sequence (whole entry): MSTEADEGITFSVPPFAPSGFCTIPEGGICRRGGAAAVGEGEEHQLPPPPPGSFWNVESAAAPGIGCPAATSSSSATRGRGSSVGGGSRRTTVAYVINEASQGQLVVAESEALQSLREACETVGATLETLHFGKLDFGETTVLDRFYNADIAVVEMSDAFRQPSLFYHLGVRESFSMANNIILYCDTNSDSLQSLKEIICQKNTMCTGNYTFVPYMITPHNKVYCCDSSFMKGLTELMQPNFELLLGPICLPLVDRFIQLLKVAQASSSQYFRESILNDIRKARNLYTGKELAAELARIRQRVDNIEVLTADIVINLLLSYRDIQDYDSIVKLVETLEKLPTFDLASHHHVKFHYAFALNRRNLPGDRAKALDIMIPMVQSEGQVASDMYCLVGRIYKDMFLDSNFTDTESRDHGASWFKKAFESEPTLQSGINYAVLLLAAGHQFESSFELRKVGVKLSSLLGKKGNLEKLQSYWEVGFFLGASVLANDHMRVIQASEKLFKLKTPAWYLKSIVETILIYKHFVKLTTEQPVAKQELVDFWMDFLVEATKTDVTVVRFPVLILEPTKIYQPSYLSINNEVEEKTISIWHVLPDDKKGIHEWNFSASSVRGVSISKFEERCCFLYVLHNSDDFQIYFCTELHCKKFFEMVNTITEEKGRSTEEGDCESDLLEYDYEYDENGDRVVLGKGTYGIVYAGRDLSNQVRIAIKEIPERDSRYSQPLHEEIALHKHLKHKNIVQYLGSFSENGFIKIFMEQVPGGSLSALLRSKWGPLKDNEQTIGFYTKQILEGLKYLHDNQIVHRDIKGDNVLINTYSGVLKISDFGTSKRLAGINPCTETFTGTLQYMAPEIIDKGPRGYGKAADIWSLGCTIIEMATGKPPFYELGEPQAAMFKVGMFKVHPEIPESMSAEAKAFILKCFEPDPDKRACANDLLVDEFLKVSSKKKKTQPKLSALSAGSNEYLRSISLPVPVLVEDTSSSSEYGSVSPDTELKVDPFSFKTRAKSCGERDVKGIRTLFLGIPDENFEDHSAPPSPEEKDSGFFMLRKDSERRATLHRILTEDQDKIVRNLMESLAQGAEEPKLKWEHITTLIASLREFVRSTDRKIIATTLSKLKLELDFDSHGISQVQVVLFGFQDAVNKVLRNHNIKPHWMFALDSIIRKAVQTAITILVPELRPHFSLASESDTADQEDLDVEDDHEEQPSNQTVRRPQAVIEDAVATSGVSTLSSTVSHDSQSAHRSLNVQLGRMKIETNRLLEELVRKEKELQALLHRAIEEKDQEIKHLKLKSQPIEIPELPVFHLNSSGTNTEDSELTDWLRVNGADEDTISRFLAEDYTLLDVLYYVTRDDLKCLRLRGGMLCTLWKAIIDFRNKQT
Outline: (§1)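 Cells were exposed to compound or DMSO control for 24 or 48 h. Lysates were loaded at […] protein per lane and immunoblotted with antibodies diluted 1:100 to 1:500 in 5% BSA-TBS-T. Targets were p-Akt (Ser473), Akt, p-GSK3-α/β (Ser21/9), GSK3-α/β, SAPK/JNK, p-SAPK/JNK (Thr183/Tyr185), PARP, p-β-catenin, β-catenin, cyclin D1, p-ASK1 (S83) and p-ASK1 (S966). Actin served as the loading control.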

[2] = target: T1, Mitogen-activated protein kinase kinase kinase 5 (Homo sapiens); test: Activation of ASK1 in human HuH7 cells assessed as Ser966 phosphorylation after 24 to 48 hrs by Western blot analysis; type: cell-based; details: Huh-7; outline: as §1
[3] = target: T1, Mitogen-activated protein kinase kinase kinase 5 (Homo sapiens); test: Activation of ASK1 in human HuH7 cells assessed as Ser83 phosphorylation after 24 to 48 hrs by Western blot analysis; type: cell-based; details: Huh-7; outline: as §1
Huh-7 [4] = test: Induction of apoptosis in human HuH7 cells assessed as decrease in cyclin D1 level after 24 to 48 hrs by Western blot analysis; type: functional, cell-based; outline: as §1
[5] = target: Glycogen synthase kinase-3 beta (Homo sapiens) (UniProt P49841); test: Inhibition of GSK3beta phosphorylation in human Mahlavu cells after 24 to 48 hrs by Western blot analysis; type: cell-based; outline: as §1
Mahlavu [6] = test: Induction of oxidative stress in human Mahlavu cells assessed as ROS accumulation at 10 uM after 48 hrs by DCFH-DA staining based fluorescence microscopy; type: functional, cell-based
Outline: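 Cells in 6-well dishes were treated with 10 µM compound or DMSO for 48 h. They were washed in PBS and stained for 15 min at 37°C in the dark with DCFH-DA solution (1 mM DCFH-DA, 10 mM glucose, 10 mM HEPES in PBS). After three PBS washes, cells were viewed by fluorescence microscopy. Selenium-deficient serum-free medium culture served as the positive control.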

Mahlavu [7] = test: Induction of oxidative stress in human Mahlavu cells assessed as ROS accumulation at 10 uM after 48 hrs by flow cytometry analysis; type: functional, cell-based
Outline: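 Huh7 and Mahlavu cells were treated after 24 h with 10 µM compound or DMSO for 48 h. Cells were then trypsinized and processed with a MUSE oxidative stress kit for flow cytometric counting of ROS-positive cells. Cells grown in selenium-deficient serum-free medium served as the positive control.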

Huh-7 [8] = test: Induction of cell cycle arrest in human HuH7 cells assessed as accumulation at subG1 phase at 10 uM after 24 to 48 hrs by propidium iodide staining based FACS analysis; type: functional
Outline: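 Huh7 cells were seeded at 300,000 per 100-mm dish. After 24 h they were treated with 10 µM compound or DMSO for 24 h and 48 h. Cells were trypsinized, fixed in ice-cold 70% ethanol and stored at −20 °C. They were then stained with propidium iodide and cell-cycle distribution, including SubG1, was read by flow cytometry.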

Huh-7 [9] = test: Induction of apoptosis in human HuH7 cells assessed as PARP cleavage after 24 to 48 hrs by Western blot analysis; type: functional, cell-based; outline: as §1
[10] = Cytotoxicity against human HuH7 cells assessed as growth inhibition after 72 hrs by sulforhodamine B assay; type: functional, cell-based, Huh-7; details: Homo sapiens, Huh-7, 72 h; read-out: IC50
Outline: (§2)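 Cells were grown at 37°C, 5% CO2 in DMEM with 10% FBS. They were seeded at 1000–3000 cells/well, grown 24 h, then exposed to compound at 2.5–40 µM for 72 h. Cells were fixed in 10% TCA for 1 h at 4°C, stained with 0.4% SRB in 1% acetic acid for 10 min, and the dye solubilized in 10 mM Tris. Absorbance was read at 515 nm; runs were in triplicate; IC50 was calculated, with fits of R2 0.8–1 accepted.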

[11] = Cytotoxicity against human SNU475 cells assessed as growth inhibition after 72 hrs by sulforhodamine B assay; type: functional, cell-based, SNU-475; details: Homo sapiens, SNU-475, 72 h; read-out: IC50; outline: as §2
[12] = Cytotoxicity against human Hep3B cells assessed as growth inhibition after 72 hrs by sulforhodamine B assay; type: functional, cell-based, Hep 3B2; details: Homo sapiens, Hep3B, 72 h; read-out: IC50; outline: as §2
[13] = Effect on un-phosphorylated beta-catenin level in human Mahlavu cells after 24 to 48 hrs by Western blot analysis; type: ADME, cell-based; outline: as §1

Sequence of Glycogen synthase kinase-3 beta (Homo sapiens) (P49841 whole entry, looked up): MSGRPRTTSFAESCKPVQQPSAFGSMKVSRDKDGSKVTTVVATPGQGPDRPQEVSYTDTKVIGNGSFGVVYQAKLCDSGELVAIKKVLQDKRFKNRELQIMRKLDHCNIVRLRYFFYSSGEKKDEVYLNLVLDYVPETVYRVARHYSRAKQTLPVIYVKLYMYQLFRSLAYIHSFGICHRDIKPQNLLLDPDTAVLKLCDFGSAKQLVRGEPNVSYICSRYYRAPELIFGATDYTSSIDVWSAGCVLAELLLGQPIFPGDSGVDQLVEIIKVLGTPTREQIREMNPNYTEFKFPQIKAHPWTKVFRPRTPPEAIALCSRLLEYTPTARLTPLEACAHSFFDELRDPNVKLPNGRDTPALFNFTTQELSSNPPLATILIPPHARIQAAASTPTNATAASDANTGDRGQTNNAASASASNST

Row | Structure (SMILES) | Activity [1] | Activity [2] | Activity [3] | Activity (Huh-7 [4]) | inhibition [5] | Activity (Mahlavu [6]) | Activity (Mahlavu [7]) | Activity (Huh-7 [8]) | Activity (Huh-7 [9]) | IC50 [10] [µM] | IC50 [11] [µM] | IC50 [12] [µM] | Activity [13]
1 | Cc1ccc(C2=Nn3c(nnc3C(C)c3ccc(CC(C)C)cc3)SC2)cc1 (stereo unspecified) | Active | Active | Active | Active | Active | Active | Active | Active | Active | 5 | 8.7 | 5.3 | Non-toxic
2 | COc1ccc(C2=Nn3c(nnc3C(C)c3ccc(CC(C)C)cc3)SC2)cc1 (stereo unspecified) | Active | Active | Active | Active | Active | Active | Active | Active | Active | 3.7 | 8.5 | 6.5 | Non-toxic
